Activity calls are given as the source filed them. The rule behind the calls is not given here.
Tests used:
[1] = Toxicity in SCID mouse xenografted with MDA-MB-231 cells assessed as animal death at 40 mg/kg, po qd for 15 days; type: organism-based; conditions: in vivo, dose 40 mg/kg/day, time 15 day, read-out: Activity
[2] = tested on: MDA-MB-231; assay: Induction of apoptosis in human MDA-MB-231 cells assessed as late apoptotic cells at 0.03 uM incubated for 24 hrs by annexin V-FITC and propidium iodide staining based flow cytometry analysis (reference value: 0.85 %); type: functional
[3] = Acute toxicity in male Sprague-Dawley rat assessed as increase in body weight rate at 200 mg/kg, po administered as single dose observed until day 9 and monitored every 3 days; type: organism-based; conditions: in vivo, 216 h, time 9 day
Summary of the method: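 Sprague-Dawley rats (n = 3) received a single oral dose of 200 mg/kg in sterile water with 25% (v/v) PEG400 plus 5% DMSO. Behaviour and side effects were monitored daily, and average body weight was measured every 3 days.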

[4] = Acute toxicity in Sprague-Dawley rat assessed as histopathological changes in liver at 100 mg/kg, po administered as single dose measured after 24 hrs by H and E staining based light microscope analysis; type: organism-based; conditions: in vivo
Summary of the method: (§1)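 Sprague-Dawley rats received a single oral dose of 100 mg/kg in sterile water with 25% (v/v) PEG400 plus 5% DMSO. Organs were examined by histology and immunohistochemistry for pathological changes. Behaviour and side effects were checked daily.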

[5] = biological target: Mitogen-activated protein kinase 14 (Homo sapiens, UniProt Q16539); assay: Inhibition of human full length recombinant p38alpha using myelin basic protein as substrate incubated for 40 mins in presence of [gamma33P-ATP] by radiometric scintillation counting analysis
Summary of the method: (§2)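 Radiometric kinase assay run as an external profiling service, with ATP at the Km of each kinase. IC50 values are means of two independent experiments.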

[6] = biological target: Mitogen-activated protein kinase 1 (Homo sapiens, UniProt P28482); assay: Inhibition of human full length recombinant ERK2 using myelin basic protein as substrate incubated for 40 mins in presence of [gamma33P-ATP] by radiometric scintillation counting analysis
[7] = Toxicity against SCID mouse xenografted with human MDA-MB-231 cells assessed as change in body weight at 10 to 40 mg/kg, po QD for 21 days and measured every 3 days; type: organism-based; conditions: in vivo, 504 h, dose 10-40 mg/kg/day, time 21 day
Summary of the method: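 Exponential-phase cells washed and injected subcutaneously (5 × 10^6 cells in 100 μL) into 5–6-week SCID mice. At 150–200 mm3, mice randomised to groups of 6. Oral dosing daily in water with 25% PEG400 and 5% DMSO; paclitaxel 10 mg/kg weekly by tail vein. Body weight measured every 3 days and side effects checked daily.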

[8] = tested on: MDA-MB-231; assay: Inhibition of ERK phosphorylation in human MDA-MB-231 cells at 0.01 to 0.3 uM incubated for 20 hrs by Western blot analysis; type: cell-based; conditions: dose 0.01-0.3 µM
Summary of the method: (§3)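 MDA-MB-231 cells treated with a series of concentrations for 20 h at 37 °C. Cells washed with ice-cold saline and lysed in RIPA buffer with protease cocktail. Lysates cleared at 12000 rpm for 10 min at 4 °C and protein quantified by Bradford. Equal protein separated by SDS-PAGE, transferred to PVDF and probed with antibodies.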

[9] = tested on: MDA-MB-231; assay: Induction of apoptosis in human MDA-MB-231 cells assessed as necrotic cells at 0.03 uM incubated for 24 hrs by annexin V-FITC and propidium iodide staining based flow cytometry analysis (reference value: 0.2 %); type: functional
[10] = biological target: Ephrin type-A receptor 7 (Homo sapiens, UniProt Q15375); assay: Inhibition of human recombinant EPHA7 (613 to 909 residues) using KTFCGTPEYLAPEVRREPRILSEEEQEMFRDFDYIADWC incubated for 40 mins in presence of [gamma33P-ATP] by radiometric scintillation counting analysis; summary of the method: as §2
[11] = tested on: PC-9; assay: Antiproliferative activity against human PC-9 cells assessed as reduction in cell viability incubated for 72 hrs by MTT assay; type: functional, cell-based; conditions: PC-9, 72 h
Summary of the method: (§4)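 MTT viability assay. ATCC cell lines were grown in designated medium with 10% FBS at 37 °C, 5% CO2. Cells seeded at 1500−30000 per well and incubated 24 h, then exposed to compound (0−10 μg/mL) for 72 h. MTT added for 2−4 h. Formazan dissolved in DMSO (adherent) or acidified SDS overnight (suspension), absorbance read at 570 nm. Triplicates; IC50 calculated.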

[12] = tested on: MDA-MB-435; assay: Antitumor activity against human MDA-MB-435 cells xenografted in SCID mouse assessed as tumor growth inhibition administered orally once daily for 21 days and measured every 3 days; type: functional; conditions: dose 10-40 mg/kg/day, time 21.0 day
Summary of the method: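 SCID mice (5−6 weeks) injected subcutaneously with 100 μL of cells at 5 × 10^7/mL. At 150−200 mm3 mice randomized, 6 per group. Oral compounds given in water with 25% PEG400 plus 5% DMSO; paclitaxel given 10 mg/kg/week iv. Tumor volume a×b²/2 and body weight measured every 3 days. Inhibition rate (c−d)/c×100% against vehicle control.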

[13] = tested on: Ramos; assay: Antiproliferative activity against human Ramos cells assessed as reduction in cell viability incubated for 72 hrs by MTT assay; type: functional, cell-based; summary of the method: as §4
[14] = tested on: Mus musculus; assay: In vivo inhibition of Src in SCID mouse xenografted with human MDA-MB-231 cells assessed as reduction in phosphorylation of Src in tumor tissue at 40 mg/kg, po QD for 21 days by immunohistochemical analysis; type: functional, organism-based; conditions: dose 40.0 mg/kg/day, time 21.0 day
Summary of the method: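 Tumors taken from xenografted SCID mice dosed orally at 40 mg/kg/q.d. or given control; mice euthanized at set times. Tumors formalin-fixed and paraffin-embedded, stained by immunohistochemistry for phospho-proteins, and imaged by light microscopy.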

[15] = tested on: MIA PaCa-2; assay: Antiproliferative activity against human MIA PaCa-2 cells assessed as reduction in cell viability incubated for 72 hrs by MTT assay; type: functional, cell-based; conditions: MIA PaCa-2, 72 h; summary of the method: as §4
[16] = biological target: Proto-oncogene tyrosine-protein kinase Src (Homo sapiens) (UniProt P12931); assay: Inhibition of Src in human MDA-MB-231 cells assessed as inhibition of FAK phosphorylation at 0.1 to 0.3 uM incubated for 20 hrs by Western blot analysis; type: cell-based; conditions: dose 0.1-0.3 µM; summary of the method: as §3
[17] = Metabolic stability in monkey liver microsomes assessed as parent compound remaining at 1 uM measured after 60 mins in presence of NADPH by HPLC-MS/MS analysis; type: ADME, Macaca mulatta, Microsome; conditions: rhesus monkey, read-out: Stabilty
Summary of the method: (§5)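 Compound at 1 μM incubated with 0.5 mg/mL liver microsomes and 1 mM NADPH. Samples taken at 0, 10, 15, 30, 45 and 60 min and quenched with acetonitrile. After centrifugation, supernatant analysed by HPLC-MS/MS, with percent parent remaining relative to the 0 min area.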

[18] = Metabolic stability in rat liver microsomes assessed as parent compound remaining at 1 uM measured after 60 mins in presence of NADPH by HPLC-MS/MS analysis; type: ADME, Microsome; conditions: read-out: Stabilty; summary of the method: as §5
[19] = Acute toxicity in Sprague-Dawley rat assessed as histopathological changes in spleen at 100 mg/kg, po administered as single dose measured after 24 hrs by H and E staining based light microscope analysis; type: organism-based; conditions: in vivo; summary of the method: as §1
[20] = tested on: ZR-75-1; assay: Antiproliferative activity against human ZR-75-1 cells assessed as reduction in cell viability incubated for 72 hrs by MTT assay; type: functional, cell-based; conditions: ZR-75-1, 72 h; summary of the method: as §4

Chain of Mitogen-activated protein kinase 14 (Q16539 whole entry): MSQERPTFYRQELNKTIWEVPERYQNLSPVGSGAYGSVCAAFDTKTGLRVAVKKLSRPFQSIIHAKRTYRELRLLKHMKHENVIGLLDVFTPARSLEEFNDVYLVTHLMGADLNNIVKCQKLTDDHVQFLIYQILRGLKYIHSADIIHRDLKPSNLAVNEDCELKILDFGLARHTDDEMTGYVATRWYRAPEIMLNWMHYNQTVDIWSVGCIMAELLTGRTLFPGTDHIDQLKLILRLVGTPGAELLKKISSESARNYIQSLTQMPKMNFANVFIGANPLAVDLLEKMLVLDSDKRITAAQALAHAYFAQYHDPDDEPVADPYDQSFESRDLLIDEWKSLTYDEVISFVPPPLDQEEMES
Chain of Ephrin type-A receptor 7 (Q15375 whole entry, the tested form may be a part): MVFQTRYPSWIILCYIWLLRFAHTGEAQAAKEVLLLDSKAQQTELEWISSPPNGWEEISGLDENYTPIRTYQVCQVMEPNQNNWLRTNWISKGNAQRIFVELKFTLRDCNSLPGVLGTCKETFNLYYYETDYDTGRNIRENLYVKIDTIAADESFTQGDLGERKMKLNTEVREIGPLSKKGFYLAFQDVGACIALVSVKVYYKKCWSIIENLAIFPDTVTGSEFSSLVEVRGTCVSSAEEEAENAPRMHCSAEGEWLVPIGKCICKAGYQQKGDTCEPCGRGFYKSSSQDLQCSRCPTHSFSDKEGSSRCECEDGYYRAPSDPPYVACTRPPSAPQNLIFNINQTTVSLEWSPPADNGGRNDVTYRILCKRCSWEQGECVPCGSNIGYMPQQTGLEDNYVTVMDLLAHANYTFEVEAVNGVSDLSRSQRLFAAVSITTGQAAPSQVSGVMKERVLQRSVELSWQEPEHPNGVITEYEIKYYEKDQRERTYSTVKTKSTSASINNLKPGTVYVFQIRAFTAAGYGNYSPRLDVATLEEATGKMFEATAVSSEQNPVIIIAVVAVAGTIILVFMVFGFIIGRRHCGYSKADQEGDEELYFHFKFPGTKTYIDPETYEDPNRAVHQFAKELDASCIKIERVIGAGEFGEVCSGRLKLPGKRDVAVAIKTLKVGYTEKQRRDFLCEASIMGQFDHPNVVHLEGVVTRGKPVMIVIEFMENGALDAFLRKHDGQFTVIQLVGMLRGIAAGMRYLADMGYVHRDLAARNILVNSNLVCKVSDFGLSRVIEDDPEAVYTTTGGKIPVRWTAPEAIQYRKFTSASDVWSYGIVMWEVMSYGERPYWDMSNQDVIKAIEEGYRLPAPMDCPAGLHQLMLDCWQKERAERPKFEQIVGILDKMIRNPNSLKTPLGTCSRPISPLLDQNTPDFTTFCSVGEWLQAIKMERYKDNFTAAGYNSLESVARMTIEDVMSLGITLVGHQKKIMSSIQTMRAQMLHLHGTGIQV
Chain of Proto-oncogene tyrosine-protein kinase Src (Homo sapiens) (P12931 2-536 limits assumed): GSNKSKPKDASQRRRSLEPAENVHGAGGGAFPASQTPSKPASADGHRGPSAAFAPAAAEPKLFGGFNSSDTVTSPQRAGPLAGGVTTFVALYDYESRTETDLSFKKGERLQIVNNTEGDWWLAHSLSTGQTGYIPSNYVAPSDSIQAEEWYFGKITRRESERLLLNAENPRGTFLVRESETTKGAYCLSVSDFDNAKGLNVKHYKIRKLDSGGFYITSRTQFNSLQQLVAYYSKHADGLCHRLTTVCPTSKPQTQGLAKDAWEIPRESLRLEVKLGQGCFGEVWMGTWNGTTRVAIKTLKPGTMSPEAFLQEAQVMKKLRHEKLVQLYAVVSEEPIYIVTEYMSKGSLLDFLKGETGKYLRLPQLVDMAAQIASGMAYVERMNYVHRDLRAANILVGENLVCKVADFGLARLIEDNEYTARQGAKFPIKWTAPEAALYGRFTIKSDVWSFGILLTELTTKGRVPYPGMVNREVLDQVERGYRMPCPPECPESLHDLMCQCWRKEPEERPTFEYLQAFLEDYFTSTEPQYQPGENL
Chain of Mitogen-activated protein kinase 1 (P28482 whole entry): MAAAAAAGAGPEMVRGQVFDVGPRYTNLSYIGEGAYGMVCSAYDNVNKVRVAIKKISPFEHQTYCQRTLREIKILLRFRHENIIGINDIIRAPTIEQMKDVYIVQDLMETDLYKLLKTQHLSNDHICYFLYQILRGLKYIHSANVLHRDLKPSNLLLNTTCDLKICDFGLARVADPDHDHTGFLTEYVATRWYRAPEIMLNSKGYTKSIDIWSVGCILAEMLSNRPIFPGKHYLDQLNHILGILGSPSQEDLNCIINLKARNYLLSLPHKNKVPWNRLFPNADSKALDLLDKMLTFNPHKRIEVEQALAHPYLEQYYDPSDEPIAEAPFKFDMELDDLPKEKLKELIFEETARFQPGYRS

## Cc1ccc(NC(=O)c2ccc(C)c(C(F)(F)F)c2)cc1C#Cc1nn([C@H]2CC[C@H](O)CC2)c2ncnc(N)c12
[1]
  mortality at 360 h: 0%
[2]
  Activity: 11.2%
[3]
  Activity: Toxic
[4]
  Activity: Non-Toxic
[5]
  IC50: 342 nM
[6]
  IC50: > 10000 nM
[7]
  Activity: Non-Toxic
[8]
  inhibition: Active
[9]
  Activity: 2.42%
[10]
  IC50: 143 nM
[11]
  IC50: 152 nM
[12]
  Activity: Dose-dependent effect
[13]
  IC50: 10000 nM
[14]
  inhibition: Active
[15]
  IC50: < 600 nM
[16]
  inhibition: Active
[17]
  remaining at 1 h, 1 µM: > 90%
[18]
  remaining at 1 h, 1 µM: > 90%
[19]
  Activity: Non-Toxic
[20]
  IC50: 10000 nM
